Screening results from PubChem.
MBD2 inh – inhibitors of human MBD2 binding to methylated oligonucleotide; inhibition, % at 4.4 µM; Q9UBB5; 370,000 tested, 0.31% active; TR-FRET; AID 686964; in the data active means inhibition above about 13%
Target sequence (Q9UBB5 whole entry, looked up): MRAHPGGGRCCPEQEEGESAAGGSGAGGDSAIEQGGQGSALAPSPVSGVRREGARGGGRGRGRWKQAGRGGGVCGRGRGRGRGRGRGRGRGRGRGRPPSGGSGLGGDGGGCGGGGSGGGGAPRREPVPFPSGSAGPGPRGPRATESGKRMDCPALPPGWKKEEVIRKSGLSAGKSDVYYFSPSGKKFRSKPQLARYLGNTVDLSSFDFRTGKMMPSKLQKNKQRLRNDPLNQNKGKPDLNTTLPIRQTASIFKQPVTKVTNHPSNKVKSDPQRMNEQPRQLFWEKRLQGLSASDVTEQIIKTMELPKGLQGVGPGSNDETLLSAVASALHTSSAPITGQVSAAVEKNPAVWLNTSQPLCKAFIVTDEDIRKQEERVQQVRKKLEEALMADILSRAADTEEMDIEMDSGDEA
CASP6 VEID inh – blocks human caspase-6 cleavage activity | P55212 | purified caspase-6, Z-VEID-R110 cleavage fluorescence | inhibition, % at 12.5 µM | 350,000 tested, 0.53% active | AID 686996;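 active means mean inhibition across replicates at least about 35%, with every replicate also reaching that limit, limit read from the data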;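 further: 0% = median of neutral control wells and 100% = no fluorescence left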
Target sequence (P55212 24-179 limits assumed): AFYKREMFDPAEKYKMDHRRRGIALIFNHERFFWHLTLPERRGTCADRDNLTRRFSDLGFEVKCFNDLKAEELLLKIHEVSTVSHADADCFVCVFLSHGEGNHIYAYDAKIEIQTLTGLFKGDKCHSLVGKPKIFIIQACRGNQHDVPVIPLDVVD
Target sequence (P55212 194-293 limits assumed): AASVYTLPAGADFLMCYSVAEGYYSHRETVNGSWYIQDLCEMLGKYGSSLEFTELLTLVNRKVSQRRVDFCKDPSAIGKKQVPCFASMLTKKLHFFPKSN
NSD2 HMT inh – blocks human histone methyltransferase NSD2 | inhibition, % at 12.5 µM | AID 743445 | 310,000 tested, 0.54% active | NSD2 peptide methylation, AlphaScreen, 120 min; in the data active means inhibition above about 50%
UHRF1 MBD2 ctr – human UHRF1 methylated DNA binding inhibitors | Q96T88 | UHRF1 binding to methylated oligo, TR-FRET | inhibition, % at 4.4 µM | 370,000 tested, 0.75% active; in the data active means inhibition above about 21%;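 further: UHRF1 SRA domain binding a hemimethylated CpG hairpin DNA probe; 0% = median of test compound wells and 100% = reference inhibitor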
LEDGF integ inh – blocks HIV-1 LEDGF/p75-dependent DNA integration; 370,000 tested, 0.64% active; TR-FRET IN-LEDGF/p75 DNA integration, Eu/Cy5; inhibition, % at 3.7 µM;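 active means inhibition above the screen-wide mean plus 3 SD, cut at about 13% in these data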;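 further: signal is the Cy5 over europium emission ratio at 671 and 618 nm; 0% = plate median of compound wells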
TDP2 absorb – TDP2 (human) inhibition, absorbance primary screen; recombinant TDP2, T5PNP hydrolysis, p-nitrophenol absorbance 415 nm; inhibition, % at 12.8 µM; 370,000 tested, 0.34% active;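 active means inhibition above the mean of all tested compounds plus 3 SD, set per campaign, cut at about 25% in these data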;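 further: 0% = DMSO with enzyme and 100% = buffer with substrate but no TDP2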
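System – recombinant human TDP2 · Amount – 120 nM TDP2 per well · Buffer or medium – Mg2+-containing Tris-HCl buffer, pH 7.5 · Reagent – T5PNP substrate, 5 mM · Dosing – 12.8 µM single point, 1% DMSO · Incubation – 2 h at 37 °C · Measured by – epi absorbance · Read-out basis – percent inhibition · Benchmarks – high control without enzyme, low control DMSO plus TDP2 · Repeats – singlicate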
IN multimer up – counter-screen for LEDGF/p75 integration inhibitors: HIV-1 integrase multimerization activators | shares compounds with LEDGF integ inh | TR-FRET HIV-1 integrase multimerization, biochemical | activation, % at 7.7 µM | 2,000 tested, 17% active; in the data active means activation above about 8.9%
TR-FRET interf – counter-screen for LEDGF/p75 integration inhibitors: TR-FRET optical interference. inhibition, % at 7.7 µM. 2,000 tested, under 10 active. AID 1053135. shares compounds with LEDGF integ inh. TR-FRET optical interference counterscreen, HIV-1 IN multimerization;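 active means inhibition above the mean over all tested compounds plus 3 SD, which no compound reached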;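 further: 0% = integrase with antibodies and DMSO and 100% = antibodies without integrase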
LEDGF integ conf – confirmation of HIV-1 LEDGF/p75-dependent integration inhibitors; TR-FRET LEDGF/p75-dependent HIV-1 integration, biochemical; inhibition, % at 3.7 µM; shares compounds with LEDGF integ inh; 2,000 tested, 36% active; AID 1053136; in the data active means inhibition above about 14%
Numbers without * were called inactive; . = no result given. Sampled rows, rich in hits. Any-hit rate of the full collection: about 1.9%.

SMILES | MBD2 inh | CASP6 VEID inh | NSD2 HMT inh | UHRF1 MBD2 ctr | LEDGF integ inh | TDP2 absorb | IN multimer up | TR-FRET interf | LEDGF integ conf
C[C@@H]1CN([C@H](C)CO)S(=O)(=O)c2ccc(-c3cccc(C#N)c3)cc2O[C@@H]1CN(C)C(=O)c1ccc(F)cc1 | . | -0.4 | . | . | . | . | . | . | .
O=C(CCl)N1N=C(c2ccco2)CC1c1ccco1 (configuration not stated) | 6.4 | 60.1* | 12.4 | 33.3* | 49.2* | -1.7 | 1.9 | -9.3 | 11.2
Cc1ccc(NC(=O)CN2C(=O)S/C(=C\c3ccc(OCC(=O)O)c(Br)c3)C2=O)cc1 | 0.7 | 11.6 | 4.7 | 0.2 | -0.7 | 5.5 | . | . | .
O=c1cc(-c2ccc(O)cc2)oc2c(O)c(O)c(O)c(O)c12 | 8.9 | 63.4* | . | 17.7 | 41.3* | 3.7 | 18.6* | -93.6 | 92.3*
CCOc1ccc2ccccc2c1/C=N/NC(=O)CNC(=O)c1ccccc1F | -7.4 | -0.9 | -3.7 | -1.8 | 1.4 | -11.2 | . | . | .
CC(=O)c1cccc(-c2ccc3c(c2)C(C)(Cc2ccc(S(C)(=O)=O)cc2)C(=O)N3)c1 (configuration not stated) | -4.7 | 0.8 | 2.7 | -0.2 | 48.5* | 10.2 | -0.5 | 2.5 | -1.5
CCOC(=O)c1c(C)[nH]c(N=Nc2cc(C(=O)O)cc(C(=O)O)c2)c1C | -0.7 | 5.9 | . | 11.3 | 13.7* | -22.2 | 8.8 | -44.5 | 1.9
COc1ccccc1CN1C[C@H](C)[C@H](OC)CN(C)C(=O)c2ccc(NC(C)=O)cc2OC[C@@H]1C | . | 1.2 | . | . | . | . | . | . | .
O=C(CCl)Nc1nc(-c2ccco2)c(-c2ccco2)s1 | -0.5 | 18.5 | 11.7 | 2.3 | 24.5* | 5.3 | 22.8* | -114.6 | 68.0*
CCOc1cc2c(C#N)c(N(CC)CC)nc(N)c2c(N)n1 | -12.7 | . | . | -9.3 | 1.2 | -1.2 | . | . | .
CCC(=O)N(C)C[C@@H]1Oc2cc(-c3ccccc3OC)ccc2S(=O)(=O)N([C@H](C)CO)C[C@@H]1C | . | -3.0 | . | . | . | . | . | . | .
CC(C)C#Cc1ccc([C@@H]2[C@@H](C#N)N(C(=O)CN(C)C)[C@H]2CO)cc1 | . | -9.5 | . | . | . | . | . | . | .
Nc1cc(N)cc(C(=O)c2ccccc2)c1 | -11.9 | 36.4* | 44.5 | -4.0 | 21.1* | 15.6 | 1.7 | -8.6 | -1.0
O=c1c2cc(Cl)ccc2oc2nc3n(c(=O)c12)CCCS3 | 3.3 | . | 0.3 | -8.8 | 22.5* | -2.2 | -1.5 | 7.5 | 26.8*
C(=C\c1ccco1)/c1ccc2ccccc2n1 | 7.2 | 3.2 | . | 25.2* | 18.4* | -18.0 | 17.0* | -85.5 | 37.2*
COC(=O)[C@]1(C)N[C@H](CN(C)S(=O)(=O)c2ccc(C(F)(F)F)cc2)[C@@H]2C(=O)N(C)C(=O)[C@@H]21 | 1.4 | 9.7 | . | -3.2 | 35.5* | 2.4 | -2.2 | 8.1 | -5.2
O=C(C[C@@H]1CC[C@H]2[C@@H](COC[C@@H](O)CN2Cc2cc(F)ccc2F)O1)N1CCc2ccccc2C1 | . | 1.6 | . | . | . | . | . | . | .
CCOC(=O)C1=C(N)n2c(s/c(=C\c3ccco3)c2=O)=C(C(=O)OC(C)C)C1c1ccco1 (configuration not stated) | 11.8 | . | 12.7 | 21.1* | 51.2* | 3.5 | 1.9 | -6.4 | -0.8
N#CC(CC(=O)OCc1ccccc1)NC(=O)OCc1ccccc1 (configuration not stated) | 0.5 | . | -1.3 | -0.4 | 33.0* | -4.1 | -1.2 | 6.2 | -2.6
Cc1ccc(S(=O)(=O)Nc2cc(C(=O)N3CCOCC3)ccc2N2CCCCC2)cc1 | -4.9 | . | 1.4 | 2.0 | 24.5* | 0.1 | 0.9 | -4.6 | -1.9
CCCC(=O)Nc1ccc2c(c1)C(=O)N(C)C[C@@H](OC)[C@H](C)CN(C)[C@@H](C)CO2 | . | -17.7 | . | . | . | . | . | . | .
CN(C)S(=O)(=O)c1ccc(C(=O)Nc2cc(=O)n(C)c(=O)n2C)cc1 | 2.3 | -1.7 | -0.6 | -0.4 | 44.1* | -0.9 | 0.6 | -2.9 | 0.7
O=C(C[C@@H]1CC[C@@H](NC(=O)C2CC2)[C@H](CO)O1)NCc1ccccc1Cl | . | 1.9 | . | . | . | . | . | . | .
CC(=O)c1cccc(-c2ccc3c(c2)C(C)(Cc2ccccc2C#N)C(=O)N3)c1 (configuration not stated) | 3.4 | 0.0 | 4.0 | 1.8 | -5.0 | 6.0 | . | . | .
Cc1ccc(S(=O)(=O)Nc2cc(C(C(=O)OC(C)C)C(=O)C(F)(F)F)c(O)c3ccccc23)c(C)c1 (configuration not stated) | 1.8 | -2.2 | 2.7 | -4.7 | 13.6* | 10.2 | 0.8 | -4.0 | -1.1
SMILES | MBD2 inh | CASP6 VEID inh | NSD2 HMT inh | UHRF1 MBD2 ctr | LEDGF integ inh | TDP2 absorb | IN multimer up | TR-FRET interf | LEDGF integ conf
COc1ccc(NC(=O)N(C)C[C@@H]2OCCCC[C@H](C)Oc3ccc(NC(=O)Nc4ccc(C(F)(F)F)cc4)cc3C(=O)N([C@@H](C)CO)C[C@@H]2C)cc1 | . | 1.2 | . | . | . | . | . | . | .
CC(C)NC(=O)N(C)C[C@@H]1Oc2ccc(NC(=O)Nc3ccc(C(F)(F)F)cc3)cc2CC(=O)N([C@H](C)CO)C[C@@H]1C | 1.6 | -2.1 | . | -1.5 | 13.9* | 0.4 | 0.3 | -1.6 | -4.1
COc1ccc([C@H]2C[C@H]3C(Br)=CC2C(=O)[C@]32CO2)cc1OC | . | 0.6 | . | . | . | . | . | . | .
COC(=O)C1=C(O)/C(=C\c2ccc(CNS(=O)(=O)c3ccccc3)o2)N=C1C | -0.3 | . | 2.8 | 4.9 | 23.5* | 1.4 | 6.6 | -33.5 | 18.2*
CC(=NNC1=NCCN1)c1cnn(C2=NCCN2)c1C | -1.9 | -28.9 | 2.2 | -0.6 | 18.2* | 1.1 | 0.7 | -3.4 | -0.9
C[C@H]1CCCCO[C@@H](CN(C)Cc2ccccc2)[C@@H](C)CN([C@@H](C)CO)C(=O)c2cc(NC(=O)Nc3ccc(F)cc3)ccc2O1 | . | 13.4 | . | . | . | . | . | . | .
CC(Sc1nc2sc3c(c2c(=O)n1-c1ccccc1)CCCC3)C(=O)O (configuration not stated) | -1.8 | 1.1 | 0.5 | 5.9 | 1.6 | -9.2 | . | . | .
C[C@@H]1CN([C@@H](C)CO)C(=O)c2cc(NS(=O)(=O)c3cn(C)cn3)ccc2O[C@@H](C)CCCCO[C@H]1CN(C)C | . | -0.8 | . | . | . | . | . | . | .
O=C(CCCCCN1C(=O)c2ccccc2C1=O)NC1CCCC1 | 0.7 | . | -0.1 | -0.8 | 65.6* | -5.3 | 0.5 | -2.3 | -2.8
CCCCOCCCNC(=O)C[C@H]1C[C@@]2(C(=O)OC)C(=C[C@H](C3CCCC3)O[C@@H]2C)N(Cc2ccc(Cl)cc2Cl)C1=O | -2.3 | . | . | -0.6 | -2.0 | -5.6 | . | . | .
CCOC(=O)c1ccc(N2C(=O)c3n[nH]c(-c4ccco4)c3C2c2cccc([N+](=O)[O-])c2)cc1 (configuration not stated) | -4.8 | . | -2.2 | -2.1 | 15.9* | -12.5 | -1.1 | 5.8 | 9.7
Cn1c(NC(=O)c2ccco2)cc(=O)n(C)c1=O | -4.5 | 1.5 | -1.9 | -2.5 | 24.3* | -0.4 | 0.2 | -0.9 | -3.9
COc1ccc(NC(=O)Nc2ccc3c(c2)C(=O)N([C@H](C)CO)C[C@@H](C)[C@@H](CN(C)Cc2ccc(Oc4ccccc4)cc2)O3)cc1 | . | 0.7 | . | . | . | . | . | . | .
COc1ccc(NC(=O)N(C)C[C@H]2Oc3cc(-c4ccc(C)cc4)ccc3S(=O)(=O)N([C@H](C)CO)C[C@@H]2C)cc1 | . | 3.6 | . | . | . | . | . | . | .
